# Measured values taken from ChEMBL document CHEMBL5647689, “Functional role and therapeutic potential of the pim-1 kinase in colon carcinoma” (Neoplasia, 2013).
# Calls of active or inactive are those of the source. No cut-off for these calls is given here.
# Tests used:
# HCT-116 [1] = assay: Antiproliferative activity against siRNA-mediated Pim-1 knockout human HCT-116 cells assessed as reduction in cell viability measured after 72 hrs; format: functional, cell-based; settings: dose 0.066-66 µM
# In short: (§1)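 HCT-116 (1 x 10^3/well) or LS174T (3 x 10^3/well) cells were grown in IMDM/10% FCS at 37°C, 5% CO2. The medium was replaced with IMDM/10% FCS containing the inhibitor at the indicated concentrations, and cells were kept 72 h at 37°C. Inhibitor stock was 20 mg/ml in DMSO, diluted in PBS or medium.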
# LS174T = assay: Antiproliferative activity against siRNA-mediated Pim-1 knockout human LS174T cells assessed as reduction in cell viability measured after 72 hrs; format: functional, cell-based; settings: dose 0.13-130 µM; in short: as §1
# HCT-116 [2] = assay: Induction of apoptosis in siRNA-mediated Pim-1 knockout human HCT-116 cells assessed as increase in caspase 3/7 activity at 0.7 uM incubated for 72 hrs by Caspase-Glo 3/7 reagent based microplate reader analysis; format: functional, cell-based
# In short: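 HCT-116 cells (1 x 10^3/well) were exposed to the inhibitor in IMDM/10% FCS for 72 h at 37°C. Caspase-3/7 was read by Caspase-Glo 3/7: substrate diluted 1:5 in serum-free medium, 1 h at room temperature in the dark, then luminescence. A WST-1 assay run in parallel on the same plate normalized for cell density.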
# HCT-116 [3] = assay: Downregulation of pim-1 levels in human HCT-116 cells at 2 uM incubated for 24 hrs by Western blotting analysis; format: functional, cell-based
# In short: (§2)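 HCT-116 lysates were made on ice in PBS with 1 mM EDTA, 1% NP-40, protease and phosphatase inhibitors, then sonicated and cleared by centrifugation. Protein was measured by DC assay. 40 µg ran on 10% SDS-PAGE and went onto PVDF (0.45 µm). Blocking used 5% milk/TBST; primary antibodies ran overnight at 4°C, then HRP secondaries for 1 h. Detection was ECL with densitometric quantitation of scanned bands.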
# HCT-116 [4] = assay: Downregulation of p-STAT3 levels at serine 727 residue in human HCT-116 cells at 2 uM incubated for 24 hrs by Western blotting analysis; format: functional, cell-based; in short: as §2
# HCT-116 [5] = assay: Downregulation of p-p21 levels in human HCT-116 cells at 2 uM incubated for 24 hrs by Western blotting analysis; format: functional, cell-based; in short: as §2
# HCT-116 [6] = assay: Downregulation of c-Myc levels in human HCT-116 cells at 2 uM incubated for 24 hrs by Western blotting analysis; format: functional, cell-based; in short: as §2
# HCT-116 [7] = assay: Downregulation of E-cadherin levels in human HCT-116 cells at 2 uM incubated for 24 hrs by Western blotting analysis; format: functional, cell-based; in short: as §2
# HCT-116 [8] = assay: Synergistic antitumor activity against human HCT-116 cells xenografted in athymic nude mouse assessed as tumor growth inhibition at 70 mg/kg, ip administered on day 3 to 4 measured after 14 days; format: functional; settings: HCT-116, 336 h, time 14 day, read-out: TGI
# HCT-116 [9] = assay: Synergistic antitumor activity against PEI complexed siRNA-mediated Pim-1 knockout human HCT-116 cells xenografted in athymic nude mouse assessed as tumor growth inhibition at 70 mg/kg, ip administered on day 3 to 4 measured after 14 days; format: functional; settings: HCT-116, 336 h, time 14 day, read-out: TGI
# HCT-116 [10] = assay: Synergistic antitumor activity against PEI complexed siRNA-mediated luciferase knockout human HCT-116 cells xenografted in athymic nude mouse assessed as tumor growth inhibition at 70 mg/kg, ip administered on day 3 to 4 measured after 14 days; format: functional; settings: HCT-116, 336 h, time 14 day, read-out: TGI
# [11] = Toxicity in athymic nude mouse xenografted with human HCT-116 cells assessed as change in body weight at 70 mg/kg, ip administered twice a week measured after 14 days; format: organism-based; settings: in vivo, 336 h, time 14 day
# [12] = Toxicity in athymic nude mouse xenografted with human HCT-116 cells assessed as change in body weight at 40 mg/kg, ip administered twice a week measured after 14 days; format: organism-based; settings: in vivo, 336 h, time 14 day
# [13] = Toxicity in athymic nude mouse xenografted with human HCT-116 cells assessed as behavioural changes in at 70 mg/kg, ip administered twice a week measured after 14 days; format: organism-based; settings: in vivo, 336 h, time 14 day
# [14] = Toxicity in athymic nude mouse xenografted with human HCT-116 cells assessed as behavioural changes in at 40 mg/kg, ip administered twice a week measured after 14 days; format: organism-based; settings: in vivo, 336 h, time 14 day
# HCT-116 [15] = assay: Synergistic antitumor activity against PEI complexed siRNA treated human HCT-116 cells xenografted in athymic nude mouse assessed as tumor growth inhibition at 40 mg/kg, ip administered on day 3 to 4 measured after 14 days; format: functional; settings: HCT-116, 336 h, time 14 day, read-out: TGI
# HCT-116 [16] = assay: Synergistic antitumor activity against PEI complexed siRNA-mediated Pim-1 knockout human HCT-116 cells xenografted in athymic nude mouse assessed as tumor growth inhibition at 40 mg/kg, ip administered on day 3 to 4 measured after 14 days; format: functional; settings: HCT-116, 336 h, time 14 day, read-out: TGI
# HCT-116 [17] = assay: Antitumor activity against PEI complexed siRNA-mediated Pim-1 knockout human HCT-116 cells xenografted in athymic nude mouse assessed as increase in pim-1 levels in tumor at 40 to 70 mg/kg, ip administered on day 3 to 4 measured after 14 days by immunohistochemical staining based analysis; format: functional, organism-based; settings: dose 40-70 mg/kg, time 14.0 day
# In short: (§3)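 Nude mice (Foxn1nu, 6–8 weeks) carried s.c. HCT-116 flank tumours (1.5 x 10^6 cells) and were randomized at 40–50 mm3, n = 12 tumours/group. PEI F25-LMW-complexed siRNA (Pim-1 or control) was given at 10 µg i.p. every 2–3 days; 70 or 40 mg/kg in PBS was given i.p. every 3–4 days. Paraffin tumour sections were stained for Pim-1 and ranked 0–4.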
# HCT-116 [18] = assay: Antitumor activity against PEI complexed siRNA-mediated luciferase knockout human HCT-116 cells xenografted in athymic nude mouse assessed as increase in pim-1 levels in tumor at 40 to 70 mg/kg, ip administered on day 3 to 4 measured after 14 days by immunohistochemical staining based analysis; format: functional, organism-based; settings: dose 40-70 mg/kg, time 14.0 day; in short: as §3
# HCT-116 [19] = assay: Antiproliferative activity against siRNA-mediated Pim-1 knockout human HCT-116 cells assessed as increase in pim-1 mRNA levels measured after 24 hrs by q-PCR analysis; format: functional, cell-based; settings: dose 1-3 µM
# In short: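 HCT-116 cells seeded at 3.5 x 10^5 per six-well well under standard conditions, then exposed 24 h at 37°C to 1 or 3 µM in IMDM/10% FCS. Total RNA was extracted by phenol/chloroform, and Pim-1 mRNA was measured by SYBR Green qPCR run in parallel with actin. Levels were expressed as 2^CP(target)/2^CP(actin).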
# HCT-116 [20] = assay: Induction of apoptosis in human HCT-116 cells assessed as fold increase in caspase 3/7 activity incubated for 72 hrs by Caspase-Glo 3/7 reagent based microplate reader analysis; format: functional
# HCT-116 [21] = assay: Induction of apoptosis in siRNA-mediated Pim-1 knockout human HCT-116 cells assessed as fold increase in caspase 3/7 activity incubated for 72 hrs by Caspase-Glo 3/7 reagent based microplate reader analysis; format: functional
# In short: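 HCT-116 cells, 5 x 10^2 per well, transfected with 20 nM siPim-1 […], held 72 h at 37°C. Caspase substrate diluted 1:5 in serum-free medium added for 1 h at room temperature in the dark; luminescence read. Signal normalized to a parallel WST-1 assay on the same plate. Means ± SEM.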
# [22] = Downregulation of miR-15b expression in human HCT-116 cells at 3 uM incubated for 24 hrs by […] analysis; format: functional
# HCT-116 [23] = assay: Induction of miR-15b mediated pim-1 expression in human HCT-116 cells assessed as increase in luciferase activity at 3 uM incubated for 72 hrs by luminometer analysis; format: functional, cell-based
# In short: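 HCT-116 cells (3 x 10^4 per 24-well well) co-transfected via PEI F25-LMW with 125 ng pGL3 luciferase reporter carrying Pim-1 3′UTR, intact or miR-15b-seed-mutated. After 48 h, 1 or 3 µM in IMDM/10% FCS was added for 24 h at 37°C. Lysate was mixed with luciferase substrate and read on a luminometer.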
# HCT-116 [24] = assay: cells; settings: Homo sapiens, HCT-116, 72 h
# HCT-116 [25] = assay: cells; settings: Homo sapiens, HCT-116, 72 h; remark: listed apart in the source
compound,measurement,setting,value
Cn1c2c(c3ccc(Cl)c(Cl)c31)C(C#N)C1(CCNCC1)NC2=O (stereo unspecified),Activity,HCT-116 [1],Dose-Dependent Effect
same,Activity,LS174T,Dose-Dependent Effect
same,Activity,HCT-116 [2],Active
same,Activity,HCT-116 [3],Active
same,Activity,HCT-116 [4],Active
same,Activity,HCT-116 [5],Active
same,Activity,HCT-116 [6],Active
same,Activity,HCT-116 [7],Active
O=c1[nH]cc(F)c(=O)[nH]1 [FLUOROURACIL],inhibition in vivo at 70 mg/kg,HCT-116 [8],~40%
same,inhibition in vivo at 70 mg/kg,HCT-116 [9],~30%
same,inhibition in vivo at 70 mg/kg,HCT-116 [10],~30%
same,Activity,[11],Toxic
same,Activity,[12],Non-Toxic
same,Activity,[13],Toxic
same,Activity,[14],Non-Toxic
same,inhibition in vivo at 40 mg/kg,HCT-116 [15],~20%
same,inhibition in vivo at 40 mg/kg,HCT-116 [16],~60%
same,Activity,HCT-116 [17],Active
same,Activity,HCT-116 [18],Active
same,Activity,HCT-116 [19],Dose-Dependent Effect
same,fold change (FC),HCT-116 [20],~1.7
same,fold change (FC),HCT-116 [21],1.4
same,Activity,[22],40%
same,Activity,HCT-116 [23],Active
same,IC50,HCT-116 [24],10.1 µM
same,IC50,HCT-116 [25],3.2 µM
